Reference: ChEMBL document CHEMBL1127672, “Synthesis and biological evaluation of 2',3'-dideoxy-L-pyrimidine nucleosides as potential antiviral agents against human immunodeficiency virus (HIV) and hepatitis B virus (HBV)” (J Med Chem, 1994)

Experiments:
Hepatoma cell line = test: The compound was tested for antiviral activity against Hepatitis B virus in human hepatoma cells.; type: functional; settings: read-out: ED50 (the source's name)
In short: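 HBV-carrying human hepatoma 2.2.15 cells, six-day-old cultures in MEM with Earle's salts and 10% FBS, given varying drug concentrations for 3 days, medium renewed with same drug for a further 3 days; virions in harvested medium PEG-precipitated, viral DNA measured by Southern analysis against untreated controls; ED50 = 50% inhibition.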

MT2 = test: The compound was tested for antiviral activity against HIV-1 in MT-2 cells; type: functional, Homo sapiens; settings: read-out: ED50 (the source's name)
In short: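 MT-2 cells (1 × 10^4/well, triplicate) in RPMI 1640 with 10% dialysed FBS infected with HIV-1 HTLV-IIIB at 0.1 TCID50/cell (0.01 for one compound), immediately added to serial drug dilutions; after 5 days, MTT read at A595; % protection versus infected and uninfected no-drug controls; ED50 from log plots.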

CCRF-CEM [1] = test: In vitro cytotoxicity against human CCRF-CEM T-lymphoblastic leukemia cells was determined; type: functional, cell-based
In short: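 CCRF-CEM suspension cultures in RPMI 1640 plus 10% horse serum, 37 °C, 5% CO2; exponential-phase cells at 2 × 10^4 cells/mL given various concentrations; cell numbers counted after 3 days versus drug-free control; 50% value read from plot of cell number against concentration.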

CCRF-CEM [2] = test: Concentration of compound required to inhibit the synthesis of mitochondrial DNA (mt DNA) in human CCRF-CEM T-lymphoblastic leukemia cells; type: functional, cell-based
In short: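 CEM cells exposed to varying drug concentrations, collected, washed in PBS, lysed in 10 mM Tris-HCl pH 7.0 by freeze-thaw; RNase A (10 μg/mL final) then proteinase K for 1 h; DNA blotted onto nylon after NaI addition and boiling 10 min. IC50 = concentration inhibiting mt DNA synthesis by 50%.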

[3] = Homo sapiens, Hepatoma cell line

| SMILES | EC50 (Hepatoma cell line) [µM] | EC50 (MT2) [µM] | EC50 (Hepatoma cell line; [3]) [µM] | EC50 (MT2; Homo sapiens, MT2) [µM] | IC50 (CCRF-CEM [1]; ccrf-cem) [µM] | IC50 (CCRF-CEM [2]; ccrf-cem) [µM] | IC50 (CCRF-CEM [1]; Homo sapiens, CCRF-CEM) [µM] | IC50 (CCRF-CEM [2]; Homo sapiens, CCRF-CEM) [µM] |
| --- | --- | --- | --- | --- | --- | --- | --- | --- |
| Nc1ccn([C@H]2CC[C@@H](CO)O2)c(=O)n1 (stereo in doubt; form 2) [ZALCITABINE] | 5 | > 100 |  |  |  |  |  |  |
| Cc1cn([C@@H]2CC[C@H](CO)O2)c(=O)[nH]c1=O |  |  | > 10 | > 100 |  |  |  |  |
| Nc1ccn([C@H]2CC[C@@H](CO)O2)c(=O)n1 (stereo in doubt; form 3) [ZALCITABINE] | 0.01 | 5 |  |  | 70 | > 100 |  |  |
| Nc1nc(=O)n([C@H]2CC[C@H](CO)O2)cc1F |  |  | 0.5 | 6 |  |  | > 100 |  |
| Nc1ccn([C@H]2CC[C@@H](CO)O2)c(=O)n1 (stereo in doubt; form 1) [ZALCITABINE] | 2.8 | 1.5 |  |  | 28 | 0.022 |  |  |
| Nc1nc(=O)n([C@@H]2CC[C@H](CO)O2)cc1F (stereo in doubt; form 2) | 0.01 | 0.5 |  |  | 67 |  |  | > 100 |
| Nc1nc(=O)n([C@@H]2CC[C@H](CO)O2)cc1F (stereo in doubt; form 1) | 10 | 2 |  |  | 2 |  |  |  |
| O=c1[nH]c(=O)n(C2CCC(CO)O2)cc1F (stereo not drawn) |  |  | > 10 | > 100 |  |  | > 100 |  |
| O=c1ccn(C2CCC(CO)O2)c(=O)[nH]1 (stereo not drawn) |  |  | > 100 | > 100 |  |  | > 100 |  |
